Measured values reported in ChEMBL document CHEMBL4145441, “Discovery of N-(5-((5-chloro-4-((2-(isopropylsulfonyl)phenyl)amino)pyrimidin-2-yl)amino)-4-methoxy-2-(4-methyl-1,4-diazepan-1-yl)phenyl)acrylamide (CHMFL-ALK/EGFR-050) as a potent ALK/EGFR dual kinase inhibitor capable of overcoming a variety of ALK/EGFR associated drug resistant mutants in NSCLC” (Eur J Med Chem, 2017).

Key:
[1] = system: NCI-H1975; experiment: Growth inhibition of human NCI-H1975 cells after 72 hrs by CellTiter-Glo assay; format: functional; conditions: NCI-H1975, 72 h
Summary of the method: (§1)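 Antiproliferative GI50 against H1975 and H3122 cells; each GI50 value obtained from triplicate testing.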

[2] = system: NCI-H3122; experiment: Growth inhibition of human NCI-H3122 cells after 72 hrs by CellTiter-Glo assay; format: functional; conditions: NCI-H3122, 72 h; summary of the method: as §1
[3] = biological target: T1, Epidermal growth factor receptor (Homo sapiens, UniProt P00533); experiment: Inhibition of TEL-fused EGFR (unknown origin) expressed in mouse BAF3 cells assessed as decrease in cell proliferation after 72 hrs by CellTiter-Glo assay; format: cell-based
[4] = system: Epidermal growth factor receptor (Homo sapiens), P00533 [T790M]; experiment: Inhibition of TEL-fused EGFR T790M mutant (unknown origin) expressed in mouse BAF3 cells assessed as decrease in cell proliferation after 72 hrs by CellTiter-Glo assay; format: cell-based
[5] = Antiproliferative activity against mouse BAF3 cells after 72 hrs by CellTiter-Glo assay; format: cell-based
[6] = system: Epidermal growth factor receptor (Homo sapiens), P00533 [C797S]; experiment: Inhibition of TEL-fused EGFR C797S mutant (unknown origin) expressed in mouse BAF3 cells assessed as decrease in cell proliferation after 72 hrs by CellTiter-Glo assay; format: cell-based
[7] = biological target: T1, Epidermal growth factor receptor; experiment: Inhibition of full length EGFR del19 mutant (unknown origin) expressed in mouse BAF3 cells assessed as decrease in cell proliferation after 72 hrs by CellTiter-Glo assay; format: cell-based
[8] = system: Epidermal growth factor receptor (Homo sapiens), P00533 [L858R]; experiment: Inhibition of full length EGFR L858R mutant (unknown origin) expressed in mouse BAF3 cells assessed as decrease in cell proliferation after 72 hrs by CellTiter-Glo assay; format: cell-based
[9] = system: Epidermal growth factor receptor (Homo sapiens), P00533 [L858R,T790M]; experiment: Inhibition of full length EGFR L858R/T790M mutant (unknown origin) expressed in mouse BAF3 cells assessed as decrease in cell proliferation after 72 hrs by CellTiter-Glo assay; format: cell-based
[10] = system: Epidermal growth factor receptor (Homo sapiens), P00533 [L858R,T790M,C797S]; experiment: Inhibition of full length EGFR L858R/T790M/C797S mutant (unknown origin) expressed in mouse BAF3 cells assessed as decrease in cell proliferation after 72 hrs by CellTiter-Glo assay; format: cell-based
[11] = system: NCI-H1975; experiment: Antiproliferative activity against human NCI-H1975 cells harboring EGFR L858R/T790M mutant after 72 hrs by CellTiter-Glo assay; format: functional; conditions: NCI-H1975, 72 h; summary of the method: as §1
[12] = system: PC-9; experiment: Antiproliferative activity against human PC9 cells harboring EGFR del19 mutant after 72 hrs by CellTiter-Glo assay; format: functional; conditions: PC-9, 72 h
[13] = system: HCC827; experiment: Antiproliferative activity against human HCC827 cells harboring EGFR del19 mutant after 72 hrs by CellTiter-Glo assay; format: functional; conditions: HCC827, 72 h
[14] = system: NCI-H3255; experiment: Antiproliferative activity against human H3255 cells harboring EGFR L858R mutant after 72 hrs by CellTiter-Glo assay; format: functional; conditions: NCI-H3255, 72 h
[15] = system: A549; experiment: Antiproliferative activity against human A549 cells harboring wild-type EGFR after 72 hrs by CellTiter-Glo assay; format: functional; conditions: A549, 72 h
[16] = system: NCI-H2122; experiment: Antiproliferative activity against human NCI-H2122 cells harboring wild-type EGFR after 72 hrs by CellTiter-Glo assay; format: functional; conditions: NCI-H2122, 72 h
[17] = system: NCI-H1355; experiment: Antiproliferative activity against human NCI-H1355 cells harboring wild-type EGFR after 72 hrs by CellTiter-Glo assay; format: functional; conditions: NCI-H1355, 72 h
[18] = system: NCI-H3122; experiment: Antiproliferative activity against human NCI-H3122 cells harboring EML4-fused ALK varian1 after 72 hrs by CellTiter-Glo assay; format: functional; conditions: NCI-H3122, 72 h; summary of the method: as §1
[19] = system: NCI-H2228; experiment: Antiproliferative activity against human NCI-H2228 cells harboring EML4-fused ALK varian3 after 72 hrs by CellTiter-Glo assay; format: functional; conditions: NCI-H2228, 72 h
[20] = Antiproliferative activity against CHO cells after 72 hrs by CellTiter-Glo assay; format: cell-based, Cricetulus griseus; conditions: chinese hamster
[21] = Antiproliferative activity against CHL cells after 72 hrs by CellTiter-Glo assay; format: cell-based, Cricetulus griseus; conditions: chinese hamster

T1 sequence (P00533 whole entry, the tested form may be a part): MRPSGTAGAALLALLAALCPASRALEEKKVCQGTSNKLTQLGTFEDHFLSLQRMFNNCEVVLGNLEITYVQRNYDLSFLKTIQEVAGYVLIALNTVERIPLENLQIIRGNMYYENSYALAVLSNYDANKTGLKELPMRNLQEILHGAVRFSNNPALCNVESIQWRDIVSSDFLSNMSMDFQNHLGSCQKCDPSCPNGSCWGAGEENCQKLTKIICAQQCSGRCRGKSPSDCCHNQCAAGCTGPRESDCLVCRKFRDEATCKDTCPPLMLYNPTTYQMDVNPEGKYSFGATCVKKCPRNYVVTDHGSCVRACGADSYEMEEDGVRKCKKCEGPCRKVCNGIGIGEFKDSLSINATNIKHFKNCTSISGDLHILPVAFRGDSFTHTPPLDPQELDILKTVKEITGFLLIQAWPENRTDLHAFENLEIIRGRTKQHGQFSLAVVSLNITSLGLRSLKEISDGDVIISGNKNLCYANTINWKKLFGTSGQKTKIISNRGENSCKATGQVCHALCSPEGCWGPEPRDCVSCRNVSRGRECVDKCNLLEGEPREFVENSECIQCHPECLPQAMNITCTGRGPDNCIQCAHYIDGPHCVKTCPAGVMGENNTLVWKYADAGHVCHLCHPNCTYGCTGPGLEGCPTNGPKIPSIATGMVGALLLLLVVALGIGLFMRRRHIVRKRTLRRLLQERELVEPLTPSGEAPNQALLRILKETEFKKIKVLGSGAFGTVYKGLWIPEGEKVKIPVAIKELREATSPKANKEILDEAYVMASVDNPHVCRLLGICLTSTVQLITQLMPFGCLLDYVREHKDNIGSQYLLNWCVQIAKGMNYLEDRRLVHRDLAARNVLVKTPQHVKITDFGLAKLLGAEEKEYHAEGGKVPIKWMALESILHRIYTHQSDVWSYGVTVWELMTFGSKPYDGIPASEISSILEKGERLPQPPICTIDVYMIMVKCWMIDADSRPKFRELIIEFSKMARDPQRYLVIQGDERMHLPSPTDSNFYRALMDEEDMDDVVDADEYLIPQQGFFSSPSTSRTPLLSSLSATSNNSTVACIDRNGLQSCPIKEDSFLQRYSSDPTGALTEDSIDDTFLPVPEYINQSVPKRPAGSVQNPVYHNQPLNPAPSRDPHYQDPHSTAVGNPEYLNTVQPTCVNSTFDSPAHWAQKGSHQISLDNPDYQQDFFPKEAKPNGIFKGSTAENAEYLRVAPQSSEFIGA
Sequence of Epidermal growth factor receptor (Homo sapiens), P00533 [T790M] (P00533 whole entry T790M, the tested form may be a part): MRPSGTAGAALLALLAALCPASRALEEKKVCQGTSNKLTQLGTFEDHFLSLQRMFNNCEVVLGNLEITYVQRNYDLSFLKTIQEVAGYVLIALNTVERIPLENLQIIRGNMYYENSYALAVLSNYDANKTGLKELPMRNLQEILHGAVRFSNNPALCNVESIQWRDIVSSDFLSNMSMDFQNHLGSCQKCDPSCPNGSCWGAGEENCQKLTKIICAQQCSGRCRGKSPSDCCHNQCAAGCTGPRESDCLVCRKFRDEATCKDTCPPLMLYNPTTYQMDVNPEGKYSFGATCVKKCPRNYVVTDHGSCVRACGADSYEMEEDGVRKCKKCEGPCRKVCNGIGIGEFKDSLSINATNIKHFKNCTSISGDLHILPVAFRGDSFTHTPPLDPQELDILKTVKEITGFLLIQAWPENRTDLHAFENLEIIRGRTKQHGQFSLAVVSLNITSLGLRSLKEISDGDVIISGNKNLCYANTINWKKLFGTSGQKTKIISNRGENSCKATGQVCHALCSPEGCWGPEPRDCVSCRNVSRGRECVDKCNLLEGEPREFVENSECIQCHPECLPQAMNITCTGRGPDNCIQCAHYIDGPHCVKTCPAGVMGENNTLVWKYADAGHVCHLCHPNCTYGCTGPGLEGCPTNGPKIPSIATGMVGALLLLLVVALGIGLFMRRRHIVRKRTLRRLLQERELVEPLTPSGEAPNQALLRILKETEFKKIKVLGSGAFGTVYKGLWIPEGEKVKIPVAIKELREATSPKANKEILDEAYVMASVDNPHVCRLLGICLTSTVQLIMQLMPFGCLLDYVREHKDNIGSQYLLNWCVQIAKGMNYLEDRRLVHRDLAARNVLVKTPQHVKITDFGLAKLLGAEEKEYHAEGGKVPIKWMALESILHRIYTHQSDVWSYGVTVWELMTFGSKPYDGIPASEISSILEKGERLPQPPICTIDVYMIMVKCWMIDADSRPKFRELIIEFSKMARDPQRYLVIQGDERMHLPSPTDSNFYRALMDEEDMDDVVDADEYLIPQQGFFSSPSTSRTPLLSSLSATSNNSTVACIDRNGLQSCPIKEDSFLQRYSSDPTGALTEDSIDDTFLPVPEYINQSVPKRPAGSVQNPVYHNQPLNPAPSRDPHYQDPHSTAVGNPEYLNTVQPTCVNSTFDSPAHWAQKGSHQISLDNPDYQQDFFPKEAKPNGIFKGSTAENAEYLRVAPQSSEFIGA
Sequence of Epidermal growth factor receptor (Homo sapiens), P00533 [C797S] (P00533 whole entry C797S, the tested form may be a part): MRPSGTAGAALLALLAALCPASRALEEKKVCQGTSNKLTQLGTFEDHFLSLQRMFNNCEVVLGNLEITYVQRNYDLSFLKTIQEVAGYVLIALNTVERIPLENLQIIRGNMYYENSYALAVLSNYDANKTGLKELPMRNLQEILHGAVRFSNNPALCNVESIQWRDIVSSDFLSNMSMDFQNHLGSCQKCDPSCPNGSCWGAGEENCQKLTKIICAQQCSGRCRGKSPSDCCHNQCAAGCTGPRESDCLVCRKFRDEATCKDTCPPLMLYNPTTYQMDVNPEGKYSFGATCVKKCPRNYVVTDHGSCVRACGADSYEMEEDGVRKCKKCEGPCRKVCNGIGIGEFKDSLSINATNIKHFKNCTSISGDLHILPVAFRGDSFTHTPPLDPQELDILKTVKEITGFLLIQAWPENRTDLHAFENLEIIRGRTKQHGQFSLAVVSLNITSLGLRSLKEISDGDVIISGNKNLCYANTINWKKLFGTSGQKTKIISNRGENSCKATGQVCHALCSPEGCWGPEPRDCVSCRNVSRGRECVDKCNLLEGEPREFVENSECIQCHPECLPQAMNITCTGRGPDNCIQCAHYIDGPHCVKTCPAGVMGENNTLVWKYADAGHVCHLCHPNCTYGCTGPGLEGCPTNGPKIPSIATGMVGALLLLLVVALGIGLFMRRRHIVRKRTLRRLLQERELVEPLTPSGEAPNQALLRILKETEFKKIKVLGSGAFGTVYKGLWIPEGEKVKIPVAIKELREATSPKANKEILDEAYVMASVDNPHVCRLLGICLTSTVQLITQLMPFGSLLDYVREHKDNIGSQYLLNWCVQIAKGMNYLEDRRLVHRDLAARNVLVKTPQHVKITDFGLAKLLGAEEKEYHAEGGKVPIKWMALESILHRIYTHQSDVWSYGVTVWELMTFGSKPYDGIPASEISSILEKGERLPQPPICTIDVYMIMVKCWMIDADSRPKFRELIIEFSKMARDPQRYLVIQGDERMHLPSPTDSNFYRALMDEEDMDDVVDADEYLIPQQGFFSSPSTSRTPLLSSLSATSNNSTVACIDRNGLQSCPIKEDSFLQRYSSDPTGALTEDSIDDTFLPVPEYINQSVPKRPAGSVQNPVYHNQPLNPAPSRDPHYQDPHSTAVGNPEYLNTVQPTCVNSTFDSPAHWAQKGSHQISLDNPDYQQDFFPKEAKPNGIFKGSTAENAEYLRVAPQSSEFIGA
Sequence of Epidermal growth factor receptor (Homo sapiens), P00533 [L858R,T790M] (P00533 whole entry T790M/L858R, looked up): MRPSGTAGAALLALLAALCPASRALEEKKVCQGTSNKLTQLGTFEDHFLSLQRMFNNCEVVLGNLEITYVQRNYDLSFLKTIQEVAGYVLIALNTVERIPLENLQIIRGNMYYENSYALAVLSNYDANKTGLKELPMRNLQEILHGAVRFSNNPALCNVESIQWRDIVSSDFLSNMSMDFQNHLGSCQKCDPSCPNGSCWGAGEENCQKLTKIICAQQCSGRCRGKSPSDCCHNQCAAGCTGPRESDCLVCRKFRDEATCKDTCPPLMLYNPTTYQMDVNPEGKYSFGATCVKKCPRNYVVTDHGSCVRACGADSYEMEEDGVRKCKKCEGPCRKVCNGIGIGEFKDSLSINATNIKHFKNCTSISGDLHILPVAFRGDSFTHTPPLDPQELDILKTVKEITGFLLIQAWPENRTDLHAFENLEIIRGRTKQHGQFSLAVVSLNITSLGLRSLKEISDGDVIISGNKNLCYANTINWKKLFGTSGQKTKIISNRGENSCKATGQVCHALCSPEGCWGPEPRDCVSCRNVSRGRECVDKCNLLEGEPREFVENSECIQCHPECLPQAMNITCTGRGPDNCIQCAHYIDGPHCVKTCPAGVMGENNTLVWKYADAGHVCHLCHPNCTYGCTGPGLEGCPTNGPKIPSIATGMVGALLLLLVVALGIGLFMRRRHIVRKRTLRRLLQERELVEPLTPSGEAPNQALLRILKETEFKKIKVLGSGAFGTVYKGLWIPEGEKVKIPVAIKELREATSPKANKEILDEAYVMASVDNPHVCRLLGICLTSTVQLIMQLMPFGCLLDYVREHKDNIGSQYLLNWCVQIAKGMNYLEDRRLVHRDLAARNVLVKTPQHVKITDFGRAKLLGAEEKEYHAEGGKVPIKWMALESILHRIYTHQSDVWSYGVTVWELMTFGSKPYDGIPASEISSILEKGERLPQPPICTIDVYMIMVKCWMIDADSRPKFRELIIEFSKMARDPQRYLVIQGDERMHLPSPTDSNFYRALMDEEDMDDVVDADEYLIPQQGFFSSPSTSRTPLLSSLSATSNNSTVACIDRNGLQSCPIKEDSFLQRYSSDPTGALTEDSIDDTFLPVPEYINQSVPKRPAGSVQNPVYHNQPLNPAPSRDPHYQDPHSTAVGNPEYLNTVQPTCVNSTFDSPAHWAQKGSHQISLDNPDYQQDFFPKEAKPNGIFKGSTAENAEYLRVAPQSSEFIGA

Structure (SMILES)	GI50 [1] [µM]	GI50 [2] [µM]	further results
C=CC(=O)Nc1cc(Nc2ncc(C)c(Nc3ccccc3S(=O)(=O)C(C)C)n2)c(OC)cc1N1CCN(CC)CC1	0.043	0.002	
C=CC(=O)Nc1cc(Nc2ncc(Cl)c(Nc3ccccc3C(=O)NC)n2)c(OC)cc1N1CCN(C(C)C)CC1	0.079	0.0045	
COc1cc(N2CCC(N3CCN(C)CC3)CC2)ccc1Nc1ncc(Cl)c(Nc2ccccc2S(=O)(=O)C(C)C)n1			GI50 [3]: 0.56 µM; GI50 [4]: 0.42 µM
C=CC(=O)Nc1cc(Nc2nccc(Nc3ccccc3S(=O)(=O)C(C)C)n2)c(OC)cc1N1CCN(CC)CC1	0.19	0.041	
CCC(=O)Nc1cc(Nc2ncc(Cl)c(Nc3ccccc3S(=O)(=O)C(C)C)n2)c(OC)cc1N1CCCN(C)CC1			GI50 at 72 h [5]: 7.1 µM; GI50 [3]: 1.5 µM; GI50 [6]: 0.36 µM; GI50 [4]: 0.8 µM; GI50 [7]: 0.27 µM; GI50 [8]: 0.37 µM; GI50 [9]: 0.29 µM; GI50 [10]: 1.7 µM; GI50 [11]: 0.7 µM; GI50 [12]: 0.34 µM; GI50 [13]: 2.6 µM; GI50 [14]: 0.83 µM; GI50 [15]: 1.2 µM; GI50 [16]: 3.3 µM; GI50 [17]: 2.2 µM; GI50 [18]: < 0.0003 µM; GI50 [19]: 0.1 µM; GI50 at 72 h [20]: 3.6 µM; GI50 at 72 h [21]: 1.3 µM
C=CC(=O)Nc1cc(Nc2ncc(Cl)c(Nc3ccccc3P(C)(C)=O)n2)c(OC)cc1N1CCN(CC)CC1	0.026	0.037	
C=CC(=O)Nc1cc(Nc2ncc(Cl)c(Nc3ccccc3C(=O)NC)n2)c(OC)cc1N1CCN(C(C)=O)CC1	0.25	0.012	
C=CC(=O)Nc1cc(Nc2ncc(Cl)c(Nc3c(F)cccc3F)n2)c(OC)cc1N1CCN(C)CC1	0.13	2.9	
C=CC(=O)Nc1cc(Nc2ncc(Cl)c(NC3CC3)n2)c(OC)cc1N1CCN(C)CC1	> 10	3.2	
C=CC(=O)Nc1cc(Nc2ncc(Cl)c(Nc3ccccc3C#N)n2)c(OC)cc1N1CCN(C(C)C)CC1	0.43	0.11	
C=CC(=O)Nc1cc(Nc2ncc(Cl)c(Nc3ccccc3S(=O)(=O)C(C)C)n2)c(OC)cc1N1CCN(CCOC)CC1	0.041		
C=CC(=O)Nc1cccc(Oc2nc(Nc3ccc(N4CCN(C)CC4)cc3OC)ncc2Cl)c1			GI50 [6]: 0.89 µM; GI50 [4]: 0.0021 µM; GI50 [11]: 0.056 µM; GI50 [12]: 0.027 µM; GI50 [13]: 0.0074 µM; GI50 [14]: 0.39 µM; GI50 [15]: > 10 µM; GI50 [16]: 5.7 µM; GI50 [17]: 5.3 µM; GI50 at 72 h [20]: 3.9 µM; GI50 at 72 h [21]: 4.4 µM
C=CC(=O)Nc1cc(Nc2ncc(Cl)c(Nc3ccccc3P(C)(C)=O)n2)c(OC)cc1N1CCC(N2CCCCC2)CC1	0.041	0.078	
C[C@@H](Oc1cc(-c2cnn(C3CCNCC3)c2)cnc1N)c1c(Cl)ccc(F)c1Cl [CRIZOTINIB]			GI50 at 72 h [5]: 1.1 µM; GI50 [18]: 0.037 µM; GI50 at 72 h [20]: 3.2 µM; GI50 at 72 h [21]: 0.45 µM
C=CC(=O)Nc1cc(Nc2ncc(Cl)c(Nc3ccccc3S(=O)(=O)C(C)C)n2)c(OC)cc1N1CCC(N2CCN(C)CC2)CC1	0.023		
C=CC(=O)Nc1cc(Nc2ncc(Cl)c(Nc3ccccc3S(=O)(=O)C(C)C)n2)c(OC)cc1N1CCN(C)CC1	0.043	0.033	
C=CC(=O)Nc1cc(Nc2ncc(Cl)c(Nc3ccccc3S(=O)(=O)C(C)C)n2)c(OC)cc1N1CCN(C(C)C)CC1	0.025		
C=CC(=O)Nc1cc(Nc2ncc(Cl)c(Nc3ccccc3S(=O)(=O)C(C)C)n2)c(OC)cc1N1CCOCC1	1.2	< 0.0003	
C=CC(=O)Nc1cc(Nc2ncc(Cl)c(Nc3ccccc3P(C)(C)=O)n2)c(OC)cc1N1CCC(N(C)C)CC1	0.22	0.14	

Structure (SMILES)	GI50 [1] [µM]	GI50 [2] [µM]	further results
C=CC(=O)Nc1cc(Nc2ncc(Cl)c(N(C)c3cccc(C(F)(F)F)c3)n2)c(OC)cc1N1CCN(C)CC1	1.8	3.6	
C=CC(=O)Nc1cc(Nc2ncc(Cl)c(Nc3ccccc3S(=O)(=O)C(C)C)n2)c(OC)cc1N1CCN(C2CCCCC2)CC1	0.077		
C=CC(=O)Nc1cc(Nc2ncc(Cl)c(Nc3ccccc3S(=O)(=O)C(C)C)n2)ccc1N1CCC(N2CCN(C)CC2)CC1	7.1	4.9	
C=CC(=O)Nc1cc(Nc2ncc(Cl)c(Nc3ccccc3P(C)(C)=O)n2)c(OC)cc1N1CCN(S(C)(=O)=O)CC1	0.89	0.8	
C=CC(=O)Nc1cc(Nc2ncc(Cl)c(Nc3ccccc3C(=O)NC)n2)c(OC)cc1N1CCN(C2CCN(C)CC2)CC1	0.12	0.018	
C=CC(=O)Nc1cc(Nc2ncc(Cl)c(NCc3cccs3)n2)c(OC)cc1N1CCN(C)CC1	0.22	0.27	
C=CC(=O)Nc1cc(Nc2ncc(Cl)c(Nc3ccccc3S(=O)(=O)C(C)C)n2)c(OC)cc1N1CCCCC1	0.24	0.029	
C=CC(=O)Nc1cc(Nc2ncc(Cl)c(Nc3ccccc3C#N)n2)c(OC)cc1N1CCN(CC)CC1	0.44	0.11	
C=CC(=O)Nc1cc(Nc2ncc(Cl)c(Nc3ccccc3C#N)n2)c(OC)cc1N1CCOCC1	1.2	0.37	
C=CC(=O)Nc1cc(Nc2ncc(Cl)c(Nc3ccc(F)c(Cl)c3)n2)c(OC)cc1N1CCN(C)CC1	0.1	0.3	
C=CC(=O)Nc1cc(Nc2ncc(Cl)c(Nc3ccccc3S(=O)(=O)C(C)C)n2)c(OC)cc1N1CCN(S(C)(=O)=O)CC1	0.04		
C=CC(=O)Nc1cc(Nc2ncc(Cl)c(Nc3ccccc3P(C)(C)=O)n2)c(OC)cc1N1CCOCC1	0.78	0.36	
C=CC(=O)Nc1cc(Nc2ncc(Cl)c(Nc3ccccc3C(=O)NC)n2)c(OC)cc1N1CCN(C)CC1	0.05	0.0035	
C=CC(=O)Nc1cc(Nc2ncc(Cl)c(Nc3ccccc3S(=O)(=O)C(C)C)n2)c(OC(C)C)cc1N1CCN(CC)CC1	0.3	< 0.0003	
C=CC(=O)Nc1cc(Nc2ncc(Cl)c(Nc3ccccc3NC(=O)C(C)(C)C)n2)c(OC)cc1N1CCN(C)CC1	0.95	6.5	
C=CC(=O)Nc1cc(Nc2ncc(Cl)c(Nc3ccccc3C#N)n2)c(OC)cc1N1CCC(N2CCN(C)CC2)CC1	0.2	0.098	
C=CC(=O)Nc1cc(Nc2ncc(Cl)c(Nc3cccc(C(F)(F)F)c3)n2)c(OC)cc1N1CCN(C)CC1	0.26	0.77	
C=CC(=O)Nc1cc(Nc2ncc(C)c(Nc3ccccc3S(=O)(=O)C(C)C)n2)c(OC)cc1N1CCC(N2CCN(C)CC2)CC1	0.027		
C=CC(=O)Nc1cc(Nc2ncc(Cl)c(Nc3ccccc3S(=O)(=O)N(C)C)n2)c(OC)cc1N1CCN(C)CC1	0.031	0.011	
